# PMC8131326 (The Journal of Biological Chemistry, 2021)
# Legend:
# human Kv1.1 = assay: Whole-cell patch clamp, HEK 293T cells expressing Kv1.1; type: cell-based; conditions: 0.2 mM TEA; n = 5
# Procedure, shortened: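 HEK 293T cells carrying plasmids for human Kv1.1 plus EGFP. Whole-cell patch clamp at room temperature after holding at −70 mV for 4 min, filtered at 2 kHz and digitized at 20 kHz. Currents elicited by a +10 mV depolarization were compared before and after application of the test agent.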
# [1] = test system: carrageenan-induced paw edema in mice; assay: Carrageenan-induced paw edema assay; type: in vivo, Kunming mice; conditions: FS48 1.5 mg/kg
# Procedure, shortened: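 Male and female Kunming mice, randomized into four groups of six. Test compound (1.5 mg/kg), saline or aspirin (5 mg/kg) given i.p. 1 h before intraplantar 1% carrageenan in saline (50 μl) into the right hind paw. Paw volume to the ankle measured by plethysmometer before injection and at 2–24 h; swelling taken as Δvolume. In a second set, paws were excised at 4 h for histology, cytokine and MPO assays. Mean ± SEM, n = 6.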
# [2] = test system: Kv current of LPS-activated Raw 264.7 cells; assay: Kv currents of LPS-activated Raw 264.7 macrophages; type: cell-based, murine
# Procedure, shortened: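 Raw 264.7 cells in DMEM/10% FBS at 37 °C, 5% CO2, LPS-activated. Whole-cell patch clamp at room temperature, held at −70 mV for 4 min to equilibrate, filtered at 2 kHz and digitized at 20 kHz, 80% series-resistance compensation. Currents compared before and after test compound or 100 nM MgTx, with amplitude taken at +40 mV. I–V curves used 150-ms steps from −50 to +40 mV, 10 mV increments, 2 s intervals. Mean ± SEM, at least four experiments.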
# [3] = test system: Kv1.3 expression in Raw 264.7 cells; assay: Kv1.3 channel mRNA and protein expression in LPS-activated Raw 264.7 cells; type: cell-based, murine; conditions: 3 μM FS48, 100 nM MgTx, 100 ng/ml LPS
# Procedure, shortened: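 Raw 264.7 cells activated with 100 ng/ml LPS and exposed to test compound (3 μM) or MgTx (100 nM) for 24 h. Kv1.3 mRNA: Trizol RNA extraction, SYBR qRT-PCR (95 °C 5 min; 40 cycles of 95 °C 15 s / 60 °C 45 s), normalized to GAPDH by 2−ΔΔCT, in triplicate. Kv1.3 protein: western blot with primary antibody 1:2000 overnight at 4 °C, HRP chemiluminescence, densitometry against GAPDH, in triplicate.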
# [4] = test system: NO production in Raw 264.7 cells; assay: LPS-induced NO production and iNOS mRNA in Raw 264.7 cells; type: cell-based, murine; conditions: 100 ng/ml LPS
# Procedure, shortened: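 Nitrite: 5 × 10^4 Raw 264.7 cells/well grown overnight, then given test compound (0.1–10 μM) plus 100 ng/ml LPS (E. coli O55:B5) for 24 h; supernatant assayed by Griess reagent at 540 nm. MgTx 100 nM served as positive control; cells without compound and/or LPS as negative controls; repeated four times. iNOS mRNA: 3 μM compound plus LPS for 8 h, SYBR qRT-PCR normalized to GAPDH (2−ΔΔCT), fold change versus untreated, in triplicate.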
compound,measurement,setting,value
"CC[N+](CC)(CC)CC [TEA, tetraethylammonium]",reduction of Kv1.1 current by TEA,human Kv1.1,31.81 ± 1.98%
CC(=O)Oc1ccccc1C(=O)O [aspirin],"carrageenan-induced secretion of IL-1β, IL-6, and TNF-α in paw tissues","[1]; aspirin 5 mg/kg i.p., 4 h after carrageenan",diminished
same,leukocyte infiltration in paw (histological analysis),"[1]; aspirin 5 mg/kg i.p., 4 h after carrageenan, HE stain",obviously reduced
same,suppression of hind paw edema at 4 h versus model group,"[1]; aspirin 5 mg/kg, intraperitoneally 1 h before carrageenan (1%, 50 μl), 4 h, n = 6",approximately 44.79%
"MgTx: a highly specific Kv1.3 blocker, positive control (UniProtKB P40755) (TIINVKCTSPKQCLPPCKAQFGQSAGAKCMNGKCKCYPH; UniProt P40755 1-39, looked up)",Kv currents at all test voltages (−50 to +40 mV),"[2]; 1 μM FS48 or 100 nM MgTx, LPS-activated Raw 264.7 cells, n = 4",reduced markedly
same,reduction of amplitude of Kv current of LPS-activated macrophages,"[2]; at +40 mV, 100 nM MgTx, 10 μM FS48",59.45 ± 2.79%
same,Kv1.3 mRNA expression induced by LPS,[3]; real-time PCR,greatly reduced
same,decrease of Kv1.3 protein expression induced by LPS,"[3]; 24 h, western blot normalized to GAPDH",76.15 ± 13.81%
same,inhibition of LPS-induced nitrite production,"[4]; 10 μM FS48, 100 nM MgTx, 24 h, Griess reagent",about 37.65%
same,LPS-induced increase of mRNA level of iNOS,"[4]; exposure for 8 h, 3 μM FS48, qRT-PCR",evidently inhibited
same,effect on the second phase of carrageenan-induced paw edema,"[1]; MgTx 0.4179 mg/kg, intraperitoneally 1 h before carrageenan",remarkable anti-inflammatory effects
